Laboratory results reported in paper PMC9043999 (Cell Reports Medicine, 2022).

Columns and labels:
[1] = test system: insulin-deficient diabetes induced by a single high dose of streptozotocin in male and female mice; conditions: single high dose of STZ; cited from earlier work
ERE-GFP MIN6 cells = test: ERE-GFP reporter activation, flow cytometry; assay type: cell-based, mouse
Procedure, shortened: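 MIN6 cells were stably transduced with a lentiviral 4×ERE-driven GFP reporter and selected with puromycin (2 μg/mL). They were kept in phenol-free DMEM with 10% charcoal-stripped FBS for 7 days before and during assays. Test compounds were given overnight at 10−8 M, or in time courses at 10 nM (1 min) or 100 nM (1, 15, 60, 120 min). Percent GFP-positive cells were scored by flow cytometry, gated on vehicle-treated cells.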

[2] = test system: MLD-STZ-induced diabetes in male C57BL6 mice; test: MLD-STZ-induced diabetes, wild-type mice; assay type: in vivo, mouse
human islets [3] = test: RPPA phosphoproteins with Ingenuity Pathway Analysis; assay type: cell-based; conditions: for annotations predicting pathway activation (Z score > 2) / pathways predicting inhibition (Z score < −2): 10^−8 M, 5 min, N = 3 male donors; for most represented biological function: 5 min stimulation (Fig S5)
Procedure, shortened: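 Islets came from three male human donors and were cultured overnight at 37°C in phenol-red-free RPMI (11 mM glucose, 10% charcoal-stripped FBS). They were treated with test compounds at 10−8 M for 5 min, 30 min or 18 h, against untreated islets. Lysates were twofold serially diluted (5 dilutions), arrayed on slides and probed with 485 antibodies using tyramide amplification and DAB detection. Pathway changes were analysed with IPA Downstream Effects Analysis.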

human islets [4] = test: RPPA protein expression with gene ontology enrichment; assay type: cell-based; conditions: for GO pathways with downregulated proteins / GO pathways with upregulated proteins: adjusted p value < 0.01
Procedure, shortened: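 Islets from 3 male human donors, cultured overnight at 37°C in phenol-red-free RPMI (11 mM glucose, 10% charcoal-stripped FBS). […] Lysates serially diluted twofold (5 dilutions), arrayed on nitrocellulose, probed with 485 antibodies via tyramide amplification and DAB; expression normalized.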

GLP-1R = conditions: target β cells; cited from earlier work

C[C@]12CC[C@@H]3c4ccc(O)cc4CC[C@H]3[C@@H]1CC[C@@H]2O [E2, 17β-Estradiol]
prevention of insulin-deficient diabetes [1]: prevents insulin-deficient diabetes
increase in percentage of ERE-activated MIN6 cells (ERE-GFP MIN6 cells; 24 h exposure (text; overnight in legend), 10^−8 M (Fig 2D, 2E)): 4.7 fold
ERE activation with ER antagonist fulvestrant (ERE-GFP MIN6 cells; E2 after pretreatment with fulvestrant): reversed by pretreatment with the ER antagonist fulvestrant
increase in percentage of ERE-activated MIN6 cells (ERE-GFP MIN6 cells; E2 alone 1 min, 10 nM (Fig 2F, 2G)): 6.1 fold
time to reach the nucleus and activate EREs (ERE-GFP MIN6 cells; MIN6 cells): ≤ 1 min
index of β cell function (insulin/glucose) ([2]; male C57BL6 mice, 120 μg/kg/day, day 13, vs other treatments): maintenance of the index of β cell function
hyperglycemia ([2]; male C57BL6 mice, 120 μg/kg/day, vs other treatments, n = 10): decrease in hyperglycemia
level of phosphoproteins and related total proteins (human islets [3]; 5 and 30 min, vs GLP-1 or GLP1-E2): heightened level of phosphoproteins and related total proteins at 5 and 30 min
annotations predicting pathway activation (Z score > 2) (human islets [3]): related to cell viability and survival
pathways predicting inhibition (Z score < −2) (human islets [3]): related to cell death, apoptosis, or necrosis
most represented biological function (human islets [3]): Cell Death & Survival
level of phosphoproteins (human islets [3]; 18 h, vs GLP-1 or GLP1-E2): decreased in phosphoproteins at 18 h
protein expression (human islets [4]; 5 and 30 min): heightened protein expression at 5 and 30 min
GO pathways with downregulated proteins (human islets [4]; 18 h): downregulated multiple proteins enriched in pathways involved in apoptosis and inflammation, protein phosphorylation, transcription, and Akt/PI3-kinase
GO pathways with upregulated proteins (human islets [4]; 18 h): upregulated few proteins enriched in pathways involved in proliferation and response to estrogen
protein expression (human islets [4]; 18 h, compared to GLP-1- and GLP1-E2-treated islets): decreased protein expression level at 18 h

glucagon-like peptide-1 [GLP-1]
antidiabetic efficacy at dose ten times lower ([2]; mice, dose ten times lower (12 μg/kg)): not efficient in mice
annotations predicting pathway activation (Z score > 2) (human islets [3]): related to cell viability and survival
pathways predicting inhibition (Z score < −2) (human islets [3]): related to cell death, apoptosis, or necrosis
most represented biological function (human islets [3]): Cell Death & Survival
GO pathways with downregulated proteins (human islets [4]; 18 h): downregulated multiple proteins enriched in pathways involved in apoptosis, cytokine and oxidative stress-related inflammation, protein phosphorylation, Akt/PI3-kinase, and cell cycle
GO pathways with upregulated proteins (human islets [4]; 18 h): upregulated few proteins enriched in pathways involved in response to cytokines and glycolysis
clathrin-mediated endocytosis of GLP-1R (GLP-1R): promotes ligand-activated, clathrin-mediated endocytosis of GLP-1R
